Assay outcomes deposited in PubChem BioAssay by several laboratories.
FLuc stim CS – affects firefly luciferase, flagging false hits in luciferase stimulation screens. 200,000 tested, under 10 active. ATPlite luciferase biochemical, luminescence, 10 min; 0 = ATP-free wells, 1 = DMSO control. activation factor at 10 µM. P08659;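 active = luciferase activation factor, scaled between plate controls, of at least 2 with compound at 10 µM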
Target sequence (P08659 whole entry, looked up): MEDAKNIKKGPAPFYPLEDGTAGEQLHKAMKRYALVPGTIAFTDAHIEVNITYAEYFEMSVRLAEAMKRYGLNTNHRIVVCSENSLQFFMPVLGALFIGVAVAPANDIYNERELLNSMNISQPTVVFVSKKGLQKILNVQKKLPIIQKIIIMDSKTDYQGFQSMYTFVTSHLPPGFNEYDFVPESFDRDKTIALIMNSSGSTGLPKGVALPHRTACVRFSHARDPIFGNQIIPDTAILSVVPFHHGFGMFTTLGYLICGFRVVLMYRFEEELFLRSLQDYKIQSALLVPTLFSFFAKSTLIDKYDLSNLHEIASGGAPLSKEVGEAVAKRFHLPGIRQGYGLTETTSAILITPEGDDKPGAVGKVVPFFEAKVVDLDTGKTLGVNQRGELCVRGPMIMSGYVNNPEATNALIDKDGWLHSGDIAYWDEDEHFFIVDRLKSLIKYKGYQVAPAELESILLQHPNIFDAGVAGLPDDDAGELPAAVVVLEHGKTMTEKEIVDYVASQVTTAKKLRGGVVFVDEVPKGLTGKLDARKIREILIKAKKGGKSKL
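Material: luciferase plus luciferin reagent, cell-free. Medium: PBS buffer for ATP. Also added: ATP substrate, dispensed from a 10.24 µM working solution in PBS. Doses: test compounds dosed from 2 mM stocks in 100% DMSO. Incubation: 10 min post-reagent at room temperature. Technique: light output (luminescence). Read-out basis: luminescence gain marking luciferase activators.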
FLuc inhib CS – inhibits firefly luciferase, flagging false hits in luciferase inhibition screens; AID 1006; P08659; ATPLite firefly luciferase biochemical luminescence, 10 min; inhibition, % at 10 µM; 1.5% of 200,000 active;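 active = inhibition above about 50% when tested at 10 µM, limit read from the data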
NF-kB expr up – NF-kB expression increase, human neuronal cells | NF-kB reporter expression; hits give high values | fold change at 12.5 µM | 1.6% of 190,000 active; in the data active = fold change above about 3.3
STAT1 act – STAT1 signaling activation; NIH 3T3 STAT1-luciferase reporter, IFN-gamma, luminescence; 100% = IFN-gamma alone, no compound; activation (% of control), % at 5.5 µM; 2.6% of 200,000 active;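 active = activation above the screen-wide mean activation plus 3 SD, cut at about 130% in these data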
APP 5'UTR act – APP 5'UTR luciferase reporter activation. AID 1276. SH-SY5Y APP 5'UTR luciferase reporter, luminescence; zero percent = DMSO vehicle wells. activation, % at 2 µM. 1% of 190,000 active;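 active = activation above a set limit, based on mean plus 3 SD of controls, cut at about 140% in these data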
APP 5UTR inh – APP translation inhibition; 0.82% of 190,000 active; SH-SY5Y APP 5'UTR-luciferase reporter, luminescence; inhibition, % at 2 µM;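 active = inhibition above a set limit, derived from the sample mean plus 3 SD, cut at about 45% in these data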
Numbers stand for hits; n = inactive; x = not tested or not shown. Hits are enriched below; roughly 4.8% of the tested compounds scored in any of these assays.

SMILES	FLuc stim CS	FLuc inhib CS	NF-kB expr up	STAT1 act	APP 5'UTR act	APP 5UTR inh
Cc1cc([N+](=O)[O-])ccc1NC(=O)/C=C/c1cccs1	n	n	n	n	n	n
Cc1cc(C)cc(C(=O)O/N=C(\N)c2ccc(Br)cc2)c1	n	n	n	n	n	n
CC1Nc2ccccc2C(=O)N1NS(=O)(=O)c1ccccc1 (configuration not stated)	n	n	n	n	n	n
Nc1nc2ccccc2n1C(=O)c1ccccc1	n	90	n	n	161	n
C=CCOc1ccc(/C=C/C(=O)Nc2ccc(C(=O)NC)cc2)cc1	n	n	n	n	n	n
CC(=O)c1ccc(N=Nc2ccc(N(C)C)cc2)cc1	n	53	3.9	n	n	n
O=C(NCC1OCCCN1S(=O)(=O)c1cc(F)ccc1F)C(=O)NC1CCCCCC1 (configuration not stated)	n	n	n	138	n	n
O=C(O)c1cccc(NC(=O)c2ccc3c(c2)C(=O)N(CC2CCCO2)C3=O)c1 (configuration not stated)	n	51	n	n	n	n
C=C(C)C1CC=C(C)/C(=N/NC(=O)c2cccs2)C1 (configuration not stated)	n	n	n	129	n	n
Cc1ccc(Nc2nnc(SCC3CCCCO3)s2)cc1 (configuration not stated)	n	n	n	n	n	n
COC(=O)c1ccc(NC(=S)NC2c3ccccc3CC2O)cc1 (configuration not stated)	n	n	4	n	n	n
COc1cccc(S(=O)(=O)NCc2ccc(C(=O)Nc3ccc(Cl)cc3)cc2)c1	n	n	n	n	n	n
CCCNC(=O)c1oc2ccc3c(c2c1C)C(=O)CC(C)(C)O3	n	76	5.1	145	190	n
COc1ccc2nc(-c3ccc(N)cc3)[nH]c2c1	n	65	n	n	n	n
COc1cccc(Nc2nc(-c3cccc(N4C(=O)c5ccccc5C4=O)c3)cs2)c1	n	n	n	n	n	n
Cc1cccc2nc(CSc3ccccc3C(=O)O)cn12	n	n	n	n	n	n
NC(=O)NC(c1ccccc1)c1cccc2ccccc12 (configuration not stated)	n	n	n	n	n	n
O=c1c(Cl)c(Cl)cnn1Cc1ccc(F)cc1	n	n	n	n	n	50.7
O=c1cc(-c2ccc(O)cc2)oc2ccc(O)cc12	n	n	4.1	150	n	n
COc1ccccc1NC(=O)C1=C(C)NC(=O)NC1c1ccccc1[N+](=O)[O-] (configuration not stated)	n	n	n	n	n	n
COCCNC(=O)NC(=O)CN1CCCc2ccccc21	n	n	n	n	n	n
NC(=S)Cc1nc2n(n1)Cc1ccccc1-2	n	n	n	n	n	n
CC(=O)Oc1ccc(C(=O)O)cc1OC(C)=O	n	n	n	n	n	n
CCN(CC)C(=O)CS(=O)(=O)CC(=O)Nc1cc(OCCOC)c(Cl)cc1Cl	n	n	n	n	n	n
COCCNC(=O)C(=O)NCCN1CCNCC1	n	n	n	n	n	n
SMILES	FLuc stim CS	FLuc inhib CS	NF-kB expr up	STAT1 act	APP 5'UTR act	APP 5UTR inh
NS(=O)(=O)c1ccc(CNC(=O)c2ccc(Br)o2)cc1	n	n	n	n	n	n
NC(N)=N/N=C/c1ccc(OCc2ccc(Cl)cc2)cc1	n	n	6	n	n	n
CN(N)C(=S)Nc1ccc(Cl)cc1	n	n	n	n	n	n
Cc1cccc(OCCNC(=O)c2cncc(Br)c2)c1	n	n	n	n	n	n
O=C(c1ccc(CNc2c(N3CCCC3)c(=O)c2=O)cc1)N1CCc2ccccc2C1	n	n	n	n	n	n
Cc1ccc(-c2nnc(SCc3ccccc3F)o2)cc1	n	n	7.3	135	142	n
COc1cccc2sc(N(C)c3ccccc3)nc12	n	85.4	5.75	150.2	218.0	n
O=C(CNC(=O)c1ccc(Cl)cc1Cl)NCCCn1ccnc1	n	n	n	n	n	n
CCOC(=O)C(C)/C(C)=N/NC(N)=S (configuration not stated)	n	n	n	n	n	n
CC(=O)c1cccc(NC(=O)c2cnn3ccccc23)c1	n	n	3.36	129.2	x	x
Nc1nc2ccccc2n1C(=O)c1ccco1	n	n	n	139	n	n
CC1CN(c2ncnc3c2cnn3-c2ccc(Cl)cc2)CC(C)O1 (configuration not stated)	n	n	n	146.7	n	n
COc1ccc(NC(=O)c2cccc(OS(=O)(=O)N(C)C)c2)cc1	n	54	4.8	n	157	n
COCc1cc(C)nc(SCc2nc3ccccc3c(=O)[nH]2)c1C#N	n	n	n	n	n	n
S=c1[nH]ncn1/N=C/c1ccc(Br)cc1	n	n	n	n	n	n
Cc1cccc(CN2CCN(c3nc4nonc4nc3NC3CC3)CC2=O)c1	n	n	n	n	n	n
COc1ccc2c(c1)C(SCC(=O)NCCc1ccc(Cl)cc1)CC(C)(C)O2 (configuration not stated)	n	n	n	n	n	n
COc1ccc(-n2ncc3c(N4CCCCC4)ncnc32)cc1	n	94.3	n	n	n	n
O=C1SC(SC(=Nc2ccccc2)Nc2ccccc2)C(=O)N1c1ccccc1 (configuration not stated)	n	n	n	138	n	n
Cc1ccc(-c2noc(-c3ccoc3C)n2)cc1	n	n	n	153.8	n	n
CCN1C(=O)CC(c2ccco2)Sc2ccccc21 (configuration not stated)	n	n	n	n	n	n
CCOC(=O)c1sc(NC(=O)C2CCC2)cc1C	n	50	n	n	n	n
Cc1c(C(=O)OCCOC(C)C)[nH]c2c1C(=O)CC(C)(C)C2	n	n	n	n	n	n
Cc1ccc(NC(=O)c2nnn(-c3cc(C)cc(C)c3)c2N)cc1	n	n	n	129	n	n
CCc1cccc2c(C(=O)COC(=O)c3ccccc3)c[nH]c12	n	n	n	143	n	n
SMILES	FLuc stim CS	FLuc inhib CS	NF-kB expr up	STAT1 act	APP 5'UTR act	APP 5UTR inh
COCCOc1cc(-n2cccc2)c(Cl)cc1Cl	n	n	n	n	n	n
CC(=O)NCc1ccc(-c2nc3ccccc3s2)cc1	n	64	n	136	151	n
O=C(Cn1cnc2ccccc2c1=O)N1CCOCC1	n	n	n	n	n	50
CCOc1cnn(-c2cc(Oc3ccc(C)cc3)ncn2)c(=O)c1Cl	n	n	n	n	n	74
Cc1ccc(-n2c(C)csc2=N)cc1	n	59	3.5	n	n	n
Cc1ccc(O)c(N=NC2=C(O)CC(C)(C)CC2=O)c1	n	62	n	n	n	n
Nc1c(N)c2ccccc2oc1=O	n	n	n	n	n	n
Cc1ccc(S(=O)(=O)NNc2nc3ccccc3nc2C(F)(F)F)cc1	n	n	n	n	n	n
COc1ccc(NC(=O)c2ccc(OC(=S)N(C)c3ccc(OC)cc3)cc2)cc1	n	n	n	n	n	n
Cc1ccc(-c2nc(-c3ccccc3)no2)cc1	n	78.3	10.5	147.5	n	n
CCCc1cc(C(=O)Nc2ccc(F)cc2F)no1	n	n	n	130.0	n	n
Cc1cc(Cl)ccc1OCC(=O)N/N=C1\CCCc2ccccc21	n	n	n	n	n	n
